Only some compounds are listed: those with a hit (about 2.9% of all), similar ones and a draw of the others.
T cruzi inh – blocks replication of Trypanosoma cruzi. 1.4% of 300,000 active. T. cruzi beta-gal in NIH3T3, luminescence, 90 h. inhibition, % (concentration not given with the values);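 active = mean inhibition across valid replicates above about 55%, limit read from the data; inconclusive = mean below that limit but half or more replicates reach it; inactive = mean below it, under half of replicates reach it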;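 also: signal also drops with host cell toxicity which is not excluded here; higher percent means less beta-gal luminescence so fewer parasites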
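Material: NIH/3T3 host cells with β-galactosidase reporter T. cruzi; Input: 5,000 host fibroblasts per well; Medium: DMEM, 2% fetal bovine serum; Compound: 50 nL DMSO compound solution per well; Schedule: 3 h host attachment, then at least 90 h co-culture; Detection: luminescent β-galactosidase signal after 60 min lysis.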
Rev-erbA mod – Rev-erb alpha (human) modulation | 0.79% of 370,000 active | Rev-erbα–FITC-DNA binding, fluorescence polarization, 90 min | activity, % at 10 µM | P20393;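 active = activity above about 14%, limit read from the data; passing the limit was not always enough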
Target sequence (P20393 whole entry, looked up): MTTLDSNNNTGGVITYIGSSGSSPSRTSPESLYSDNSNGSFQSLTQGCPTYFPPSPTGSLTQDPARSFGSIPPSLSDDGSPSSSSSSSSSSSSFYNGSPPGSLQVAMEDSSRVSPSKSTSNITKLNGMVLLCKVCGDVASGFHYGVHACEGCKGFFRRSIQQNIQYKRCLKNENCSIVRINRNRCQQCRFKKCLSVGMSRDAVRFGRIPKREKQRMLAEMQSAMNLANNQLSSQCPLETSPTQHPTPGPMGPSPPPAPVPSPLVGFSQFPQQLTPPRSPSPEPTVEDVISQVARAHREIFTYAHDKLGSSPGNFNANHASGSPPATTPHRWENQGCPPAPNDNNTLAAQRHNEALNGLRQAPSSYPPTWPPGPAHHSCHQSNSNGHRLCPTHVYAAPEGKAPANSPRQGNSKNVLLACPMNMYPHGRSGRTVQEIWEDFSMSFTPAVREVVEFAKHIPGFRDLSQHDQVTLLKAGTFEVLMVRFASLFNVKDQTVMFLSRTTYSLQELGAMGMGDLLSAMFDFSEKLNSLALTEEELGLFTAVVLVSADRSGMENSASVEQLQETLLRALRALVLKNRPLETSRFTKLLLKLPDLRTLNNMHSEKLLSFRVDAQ
MIN6 prolif – induces beta-cell replication in MIN6 cells; proliferation, % at 10 µM; 0.29% of 330,000 active; MIN6 cells proliferation, ATPlite luminescence, 48 h; cells starved in 0.2% serum; 100% = growth in 10% serum;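 active = compounds whose signal lies at least 3.5 SD above the mean of all wells on their plate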
iPSC survival up – hiPSC single-cell survival enhancement; ATPlite luminescence; 100% = ROCK inhibitor wells, 0% = DMSO; survival enhancement, % at 20 µM; 0.044% of 360,000 active; in the data active = survival enhancement above about 18%;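 also: cells exposed to compounds for 16 hours before the ATP read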
TAG inh – triacylglycerol accumulation inhibition; H9c2 cells, Nile Red lipid (TAG) fluorescence; cells loaded with 200 µM oleic acid; inhibition, % at 12.5 µM; 0.66% of 230,000 active; AID 651582;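 active = pattern-corrected inhibition of lipid staining of at least 50% with the nuclear-stain viability signal not falling by more than 50%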
PG9 Ab binder – binds the HIV-1 gp120 antibody PG9; 0.43% of 360,000 active; TR-FRET gp120-PG9 antibody binding; inhibition, % at 6.7 µM; AID 624416; in the data active = inhibition above about 8.5%
Of the large screens only hits and unclear results are named; the others gave an inactive call.

CCCCC(=O)NC(c1ccc(C(C)C)cc1)c1ccc2cccnc2c1O (centres undefined)	none (no result: TAG inh)
O=C(Nc1nnc(SCc2ccc(F)cc2)s1)c1ccccn1	none
CCOC(=O)c1cnc(-n2nc(C)cc2C)nc1NC1CCCCC1	T cruzi inh 76
COc1cc(OC)c2c(-c3ccccc3)cc(=O)oc2c1C(CCN1CCCC(C)C1)c1ccc(N(C)C)cc1 (centres undefined)	TAG inh 94.2
CCOC(=O)c1cnc(-n2nc(C)cc2C)nc1NC	none
Cc1nc(-c2ccc(Cl)cc2)sc1C1(C)CC(c2ccc(Cl)cc2)=NO1 (centres undefined)	none
CCN1CCN(Cc2ccc(NC(=O)c3ccc(C)c(NC(=O)c4c[nH]c5cc(C(F)(F)F)ccc5c4=O)c3)cc2C(F)(F)F)CC1	TAG inh 138.9
O=c1oc(CCCO)cc2ccc(C#CC3(O)CCCCC3)cc12	none (no result: T cruzi inh)
Cc1ccc(-n2c(-c3ccc(Br)cc3)c[n+]3c2CCc2ccc4cccnc4c2-3)cc1	T cruzi inh 60 (no result: MIN6 prolif, TAG inh)
COCCNC(=O)CCC1CCN(C/C=C/c2ccccc2OC)CC1	none (no result: TAG inh)
Clc1ccc(N=c2ssnc2Cl)nc1	T cruzi inh 58
Cc1cccc(NS(=O)(=O)c2ccc(NC(=O)CN(c3cc([N+](=O)[O-])ccc3C)S(C)(=O)=O)cc2)c1	T cruzi inh 74.7 (no result: TAG inh)
Cc1[nH]c(N=Nc2ccccc2)nc1N=Nc1ccccc1	T cruzi inh 64.7
c1ccc(CCN2CCN(c3ncnc4c3cnn4-c3ccccc3)CC2)cc1	T cruzi inh 64.3
COc1cccc2sc(Nc3nc(-c4ccccn4)cs3)nc12	T cruzi inh 74.5 (no result: Rev-erbA mod, PG9 Ab binder)
CCC(=O)NC(c1ccco1)c1cc(Cl)c2cccnc2c1O (centres undefined)	T cruzi inh 63
CCN(CC)c1ccc(CNc2nc3ccccc3n2CCN2CCCCC2)cc1	T cruzi inh 60
Cc1[nH]c2c(C)cccc2c1CCNC(=O)c1ccc2c(c1[N+](=O)[O-])C(=O)c1ccccc1C2=O	TAG inh 51.5
C=CCNC(=S)N/N=C/c1ccc(-c2ccc(Cl)cc2Cl)o1	T cruzi inh 60
S=C(NCCN1CCOCC1)Nc1cccc2ccccc12	none
Cc1ccc(-n2cnn(-c3ccc([N+](=O)[O-])cc3[N+](=O)[O-])c2=O)cc1	T cruzi inh 57.2 (no result: TAG inh)
O=c1cc(CN2CCN(Cc3ccccc3)CC2)c2ccc(O)cc2o1	T cruzi inh 55.9 (no result: TAG inh)
Cc1ccc(N2CCN(C(=O)Nc3cccc([N+](=O)[O-])c3)CC2C)cc1 (centres undefined)	none
Cc1cc(C)c(C#N)c(SCC(=O)N2CCCCC2)n1	none
COCCNC(=O)C1CCC(CNS(=O)(=O)c2cccc3nsnc23)CC1 (centres undefined)	none (no result: TAG inh)
COC(=O)[C@]1(CC(C)C)N[C@H](c2ccc(SC3CCCCC3)c(OC)c2)[C@@H]2C(=O)N(C)C(=O)[C@@H]21	none
CC1Cc2nc(SCC(=O)N3CCc4ccccc43)n(C)c(=O)c2S1 (centres undefined)	none
COC(=O)c1cc(NC(=O)c2cc(-c3ccc(Cl)cc3)oc2C(F)(F)F)ccc1N1CCOCC1	T cruzi inh 63
CCCCn1nnnc1C(c1ccccc1)N1CCc2ccccc2C1 (centres undefined)	none (no result: T cruzi inh, MIN6 prolif, TAG inh)
COc1ccccc1NS(=O)(=O)c1ccc(N/N=C/c2c(C)nn(-c3ccccc3)c2N2CCCC2)c([N+](=O)[O-])c1	T cruzi inh 66 (no result: TAG inh)
Nc1ccc(Cl)c(S(=O)(=O)Nc2ccc(Cl)cc2)c1	T cruzi inh 64.0
O=C(COc1ccccc1Br)NCCC1=CCCCC1	none (no result: T cruzi inh)
FC(F)(F)c1cc(-c2ccc(Cl)cc2)nc(NCc2cccnc2)n1	T cruzi inh 70.1 (no result: TAG inh)
CCCN(CCC)C(=O)CSc1ncccc1C(=O)O	none (no result: TAG inh)
CCOC(=O)c1c(NC(=O)CSc2nnc3ccccn23)sc2c1CCC2	none (no result: TAG inh)
CCOC(=O)c1sc2c(c1C)c(=O)n(Cc1ccccc1)c(=O)n2CCN(C)C	T cruzi inh 58.6 (no result: TAG inh)
COc1ccc(C(=O)C[n+]2ccc(N(C)C)cc2)cc1	none
Cc1nn(Cc2ccc(F)cc2)c(Cl)c1/C=N/NC(=O)c1ccccc1	T cruzi inh 66
Cc1c(Cl)ccc2c(C(=O)Nc3cc(C(C)(C)C)on3)cc(-c3ccccn3)nc12	T cruzi inh 61
Cc1ccc(NC(=O)CN(C)C(=O)CCC(=O)c2cccs2)cc1	none (no result: TAG inh)
O=C(Cc1cn(Cc2cccc(Cl)c2)c2ccccc12)N1CCCCCC1	T cruzi inh 59 (no result: TAG inh)
CN1C(=O)CSC1=NC12CC3CC(CC(C3)C1)C2	none (no result: TAG inh)
CC(C)(C)c1ccc(S(=O)(=O)N2CCC(c3nc4ccc(Cl)cc4[nH]3)CC2)cc1	T cruzi inh 55 (no result: TAG inh)
CCOC(=O)c1c(SCCN2CCCC2)n(-c2ccccc2)c(=S)n(-c2ccccc2)c1=O	TAG inh 82 (no result: T cruzi inh, MIN6 prolif)
C[C@@]12C(=O)Nc3cc(Cl)ccc3C(=O)N1[C@H]1c3cc(Br)ccc3OC[C@@H]1[C@@H]2c1ccccc1	TAG inh 53.3 (no result: T cruzi inh)
CCCCNS(=O)(=O)c1ccc2nc(-c3cccnc3)cc(C(=O)NCCCOCC)c2c1	none (no result: Rev-erbA mod, iPSC survival up, TAG inh, PG9 Ab binder)
Cc1onc(-c2ccc(Cl)cc2)c1-c1ccnc(SCC(=O)Nc2cc(Cl)cc(Cl)c2)n1	T cruzi inh 59
Cc1ccc(O)c(-n2nc3ccccc3n2)c1	none
COc1cccc(C(NC(C)=O)c2ccc3cccnc3c2O)c1 (centres undefined)	T cruzi inh 57
O=C(CCC1CCCN(Cc2cccc(Cl)c2)C1)NCc1ccccc1F (centres undefined)	T cruzi inh 61
CC(=O)Nc1ccc2oc(-c3cc(F)c(F)cc3Cl)nc2c1	none
Cc1cccc(NC(=O)c2ccc([N+](=O)[O-])s2)n1	T cruzi inh 64.7 (no result: TAG inh)
COc1ccc(NC(=S)N(Cc2ccc(Cl)cc2)Cc2ccc(C(=O)O)cc2)cc1Cl	none
CCN(CC)C(=O)c1cccc(-c2csc(C(C)(O)c3ccccc3)n2)c1 (centres undefined)	none (no result: T cruzi inh, MIN6 prolif)
COc1ccc(-c2csc(NC(=O)c3ccc(OCC(=O)N4CCOCC4)c(OC)c3)n2)cc1	none (no result: TAG inh)
OCCCNc1cc(-c2ccnc(Nc3cccc(Cl)c3)n2)ccn1	TAG inh 90
O=c1c(Cl)c(Cl)cnn1Cc1nnc(-c2ccc(Cl)cc2)o1	T cruzi inh 59.8, TAG inh 60.9 (no result: MIN6 prolif)
CCN(Cc1ccccc1)S(=O)(=O)c1ccc(C(=O)Nc2nnc(-c3ccccc3OC)o2)cc1	T cruzi inh 62.0
CC(C)CNC(=S)NNC(=O)c1ccc2c(c1)OCO2	none (no result: TAG inh)
O=C(c1ccccc1)c1ccc(C(=O)N2CCN(c3ccccc3Cl)CC2)cc1	none (no result: T cruzi inh)
CC1CCCN(C(=O)Cc2cn(Cc3cccc(Cl)c3)c3ccccc23)C1 (centres undefined)	T cruzi inh 55 (no result: TAG inh)
O=C(CCC1CCCN(Cc2ccc3c(c2)OCCO3)C1)NCc1ccc(F)c(F)c1 (centres undefined)	T cruzi inh 62 (no result: TAG inh)
Cc1ccccc1C(=O)Nc1ccc(CN2CCOCC2)cc1	none
CCN1CCN(c2ccc(S(=O)(=O)N3CCCCC3)cc2NC(=O)c2ccc([N+](=O)[O-])o2)CC1	T cruzi inh 60
S=C(NCCc1ccccc1)N1CCn2cccc2C1c1cccnc1 (centres undefined)	T cruzi inh 68
Cc1cc(C)nc(Nc2cccc(Cl)c2)n1	none (no result: TAG inh)
